Results as given in ChEMBL document CHEMBL1124099, “[1,2,4]Triazolo[4,3-a]quinoxalin-4-amines: a new class of A1 receptor selective adenosine antagonists” (J Med Chem, 1988).

Assays:
[1] = target: T1, Adenosine receptor A1 (Rattus norvegicus, UniProt P25099); experiment: Binding affinity towards adenosine A1 receptor using [3H]N-cyclohexyladenosine in rat whole brain membranes.; format: cell membranes
T1 sequence (P25099 whole entry): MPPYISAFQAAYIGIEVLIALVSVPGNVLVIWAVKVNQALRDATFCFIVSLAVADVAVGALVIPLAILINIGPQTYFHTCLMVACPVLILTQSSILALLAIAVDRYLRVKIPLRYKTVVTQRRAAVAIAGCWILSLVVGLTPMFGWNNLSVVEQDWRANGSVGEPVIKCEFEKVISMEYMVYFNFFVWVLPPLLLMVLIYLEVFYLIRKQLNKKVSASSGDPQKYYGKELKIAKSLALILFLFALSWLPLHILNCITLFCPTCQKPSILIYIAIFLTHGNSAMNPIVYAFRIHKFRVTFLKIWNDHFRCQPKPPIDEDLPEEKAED
Summary of the method: (§1)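 Radioligand displacement on rat membranes: A1 used [3H]N6-cyclohexyladenosine ([3H]CHA) with whole-brain membranes, and A2 used [3H]NECA with striatal membranes. The procedure follows an earlier report. Each value is the mean of three or more independent experiments.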

[2] = target: Adenosine A2 receptor (Rattus norvegicus, UniProt P29276+P30543); experiment: Binding affinity against Adenosine-2 receptor with [3H]-NECA in rat striatal membranes.; format: cell membranes; summary of the method: as §1
[3] = target: Adenosine receptors; A1 & A2 (Rattus norvegicus) (UniProt P29276+P25099+P30543); experiment: Ratio of Ki at A2 and A1 receptors; format: protein assay

SMILES | Ki [1] [nM] | Ki [2] [nM] | Ratio [3]
Cc1nnc2c(NC3CCCC3)nc3ccccc3n12 | 34 | 2700 | 79
CCc1nnc2c(NC3CC4CCC3C4)nc3ccccc3n12 (stereo not given) | 44 | 6100 | 139
CCCCc1nnc2c(NC3CCCC3)nc3ccccc3n12 | 55 | > 10000 | > 182
CCc1nnc2c(Nc3ccccc3)nc3ccccc3n12 | 630 | 11800 | 18.7
CCc1nnc2c(NC3CC3)nc3ccccc3n12 | 260 | 4500 | 17.3
CCCc1nnc2c(NC3CCCC3)nc3ccccc3n12 | 39 | 1830 | 47
CCc1nnc2c(NCC(C)O)nc3ccccc3n12 (stereo not given) | 330 | 22000 | 67
CCc1nnc2c(NC(C)C)nc3ccccc3n12 | 240 | 4200 | 17.5
CCN(CC)c1nc2ccccc2n2cnnc12 | 8900 | 18800 | 2.1
CCc1nnc2c(NC3CCC3)nc3ccccc3n12 | 58 | 1710 | 29
FC(F)(F)c1nnc2c(NC3CCCC3)nc3ccccc3n12 | 7.3 | 1010 | 138
CCc1nnc2c(NC3CCCCC3)nc3ccccc3n12 | 80 | 4000 | 50
CC(C)Nc1nc2ccccc2n2cnnc12 | 2300 | 7000 | 3
c1ccc2c(c1)nc(NC1CCCC1)c1nncn12 | 181 | 6700 | 37
CCc1nnc2c(NC3CCCC3)nc3ccccc3n12 | 28 | 3000 | 107
